# Laboratory results from ChEMBL document CHEMBL1124311, “Synthesis and antiallergy activity of 4-(diarylhydroxymethyl)-1-[3-(aryloxy)propyl]piperidines and structurally related compounds” (J Med Chem, 1989).
# The source made the active and inactive calls. The rule behind the calls is not given here.
# Legend:
# Rattus norvegicus [1] = assay: Oral antiallergy activity in the passive foot anaphylaxis (PFA) model of rat, at a dose of 10 (mg/kg); Activity equal to positive control group; format: functional, organism-based
# Rattus norvegicus [2] = assay: Oral antiallergy activity in the passive foot anaphylaxis (PFA) model of rat, at a dose of 3.16 (mg/kg); not significantly different from negative control group; format: functional, organism-based
# Rattus norvegicus [3] = assay: Oral antiallergy activity in the passive foot anaphylaxis (PFA) model of rat, at a dose of 3.16 (mg/kg); Activity between positive and negative control groups; format: functional, organism-based
# Rattus norvegicus [4] = assay: Oral antiallergy activity in the passive foot anaphylaxis (PFA) model of rat, at a dose of 1.0 (mg/kg); not significantly different from negative control group; format: functional, organism-based
# Rattus norvegicus [5] = assay: Oral antiallergy activity in the passive foot anaphylaxis (PFA) model of rat, at a dose of 10 (mg/kg); Activity greater than positive control group; format: functional, organism-based
# Cavia porcellus [6] = species on record: Cavia porcellus; assay: Oral antiallergy activity in the guinea pig anaphylaxis (GPA) model, at a pretreatment time of 24 h; format: functional; settings: read-out: PD50
# How it was run: (§1)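 Fasted, sensitized Dunkin-Hartley guinea pigs, randomized into control (N = 8) and test (N = 4) groups, dosed by gavage at 10 mL/kg in 0.5% Tween 80 in water; theophylline 100 mg/kg po as reference. At the stated pretreatment time, each animal was exposed to aerosolized 1% (w/v) egg albumin at 10 L air/min for up to 5 min. Protection meant no collapse within 5 min. PD50 was calculated by Litchfield–Wilcoxon.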
# Cavia porcellus [7] = species on record: Cavia porcellus; assay: Oral antiallergy activity in the guinea pig anaphylaxis (GPA) model, at a pretreatment time of 1 h; format: functional; settings: read-out: PD50; how it was run: as §1
# Histamine H1 receptor = Histamine H1 receptor (Cavia porcellus, UniProt P31389); assay: Inhibitory activity against Tritiated [3H]- mepyramine binding to histamine H1 receptor in guinea pig cerebral cortex; format: tissue-based
# How it was run: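 Guinea pig (Dunkin-Hartley) cerebral cortex homogenized in cold 50 mM Na-K phosphate pH 7.5, centrifuged at 48000g three times, resuspended 30 mL buffer/g tissue. Six concentrations (1e-5 to 1e-10 M) run in triplicate. IC50 derived by regression of logit % control binding vs log concentration.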
# Rattus norvegicus [8] = assay: Oral antiallergy activity in the passive foot anaphylaxis (PFA) model of rat, at a dose of 3.16 (mg/kg); Activity equal to positive control group; format: functional, organism-based
# Cavia porcellus [9] = species on record: Cavia porcellus; assay: Oral antiallergy activity in the guinea pig anaphylaxis (GPA) model of, at a pretreatment time of 5 h; format: functional; settings: read-out: PD50; how it was run: as §1
# Rattus norvegicus [10] = assay: Oral antiallergy activity in the passive foot anaphylaxis (PFA) model of rat, at a dose of 3.16 (mg/kg); Activity greater than positive control group; format: functional, organism-based
# Rattus norvegicus [11] = assay: Oral antiallergy activity in the passive foot anaphylaxis (PFA) model of rat, at a dose of 0.5 (mg/kg); Activity between positive and negative control groups; format: functional, organism-based
# Rattus norvegicus [12] = assay: Oral antiallergy activity in the passive foot anaphylaxis (PFA) model of rat, at a dose of 1.0 (mg/kg); Activity between positive and negative control groups; format: functional, organism-based
# Rattus norvegicus [13] = assay: Oral antiallergy activity in the passive foot anaphylaxis (PFA) model of rat, at a dose of 10 (mg/kg); Activity between positive and negative control groups; format: functional, organism-based
# Rattus norvegicus [14] = assay: Oral antiallergy activity in the passive foot anaphylaxis (PFA) model of rat, at a dose of 0.5 (mg/kg); not significantly different from negative control group; format: functional, organism-based
# Rattus norvegicus [15] = assay: Oral antiallergy activity in the passive foot anaphylaxis (PFA) model of rat, at a dose of 1.0 (mg/kg); format: functional, organism-based
# Chain of Histamine H1 receptor (P31389 whole entry): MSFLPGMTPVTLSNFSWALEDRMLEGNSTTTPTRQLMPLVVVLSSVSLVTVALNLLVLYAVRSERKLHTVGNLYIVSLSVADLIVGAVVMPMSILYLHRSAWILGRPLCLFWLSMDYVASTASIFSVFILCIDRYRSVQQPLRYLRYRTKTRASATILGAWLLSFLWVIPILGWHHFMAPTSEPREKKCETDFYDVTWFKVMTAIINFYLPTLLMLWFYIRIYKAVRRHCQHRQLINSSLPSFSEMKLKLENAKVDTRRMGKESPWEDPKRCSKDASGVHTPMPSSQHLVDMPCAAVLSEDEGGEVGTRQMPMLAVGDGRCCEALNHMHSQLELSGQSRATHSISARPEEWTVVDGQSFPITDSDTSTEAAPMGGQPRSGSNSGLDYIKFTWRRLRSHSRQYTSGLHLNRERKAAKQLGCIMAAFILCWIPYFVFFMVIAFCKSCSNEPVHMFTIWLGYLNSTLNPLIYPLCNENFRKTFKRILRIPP
structure (smiles),measurement,setting,value
CSc1ccc(OCCCN2CCC(C(O)(c3ccc(F)cc3)c3ccc(F)cc3)CC2)cc1,PFA,Rattus norvegicus [1],Activity equal to positive control group
same,PFA,Rattus norvegicus [2],Activity equal to positive control group
CCNCCc1ccc(CN(CC)c2cc(OC)ccc2[C@@H]2CCc3cc(O)ccc3C2)cc1,PFA,Rattus norvegicus [3],Activity between positive and negative control groups
same,PFA,Rattus norvegicus [4],Activity between positive and negative control groups
CN(C)C(=O)c1ccc(OCCCN2CCC(C(O)(c3ccc(F)cc3)c3ccc(F)cc3)CC2)cc1,PFA,Rattus norvegicus [3],Activity between positive and negative control groups
same,PFA,Rattus norvegicus [5],Activity between positive and negative control groups
same,PFA,Rattus norvegicus [4],Activity between positive and negative control groups
COc1cc(C(C)=O)ccc1OCCCN1CCC(C(O)(c2ccc(F)cc2)c2ccc(F)cc2)CC1,ED50,Cavia porcellus [6],0.78 mg/kg
same,ED50,Cavia porcellus [7],1.78 mg/kg
same,IC50,Histamine H1 receptor,8 nM
same,PFA,Rattus norvegicus [8],Active
same,PFA,Rattus norvegicus [5],Active
same,ED50,Cavia porcellus [9],0.18 mg/kg
same,PFA,Rattus norvegicus [4],inactive
CC(C)C(=O)c1ccc(OCCCN2CCC(C(O)(c3ccc(F)cc3)c3ccc(F)cc3)CC2)cc1,PFA,Rattus norvegicus [2],Activity greater than positive control group
same,PFA,Rattus norvegicus [5],Activity greater than positive control group
CCC(=O)c1ccc(OCCCN2CCC(C(O)(c3ccc(F)cc3)c3ccc(F)cc3)CC2)cc1,PFA,Rattus norvegicus [8],Activity equal to positive control group
same,PFA,Rattus norvegicus [5],Activity equal to positive control group
same,PFA,Rattus norvegicus [4],Activity equal to positive control group
CCOC(=O)c1ccc(OCCCN2CCC(C(O)(c3ccc(F)cc3)c3ccc(F)cc3)CC2)cc1.Cl,ED50,Cavia porcellus [6],0.37 mg/kg
same,PFA,Rattus norvegicus [10],Active
same,ED50,Cavia porcellus [7],1 mg/kg
same,IC50,Histamine H1 receptor,956 nM
same,PFA,Rattus norvegicus [11],Weak activity
same,ED50,Cavia porcellus [9],0.44 mg/kg
same,PFA,Rattus norvegicus [12],Weak activity
CC(C)Oc1ccccc1OCCCN1CCC(C(O)(c2ccc(F)cc2)c2ccc(F)cc2)CC1,PFA,Rattus norvegicus [3],Activity between positive and negative control groups
same,PFA,Rattus norvegicus [12],Activity between positive and negative control groups
Cc1cccc(OCCCN2CCC(C(O)(c3ccc(F)cc3)c3ccc(F)cc3)CC2)c1,PFA,Rattus norvegicus [3],Activity between positive and negative control groups
same,PFA,Rattus norvegicus [13],Activity between positive and negative control groups
same,PFA,Rattus norvegicus [4],Activity between positive and negative control groups
COc1ccc(OCCCN2CCC(C(O)(c3ccc(F)cc3)c3ccc(F)cc3)CC2)cc1,PFA,Rattus norvegicus [1],Activity equal to positive control group
same,PFA,Rattus norvegicus [2],Activity equal to positive control group
CCOC(=O)Nc1ccc(OCCCN2CCC(C(O)(c3ccc(F)cc3)c3ccc(F)cc3)CC2)cc1,PFA,Rattus norvegicus [8],Activity equal to positive control group
same,PFA,Rattus norvegicus [5],Activity equal to positive control group
same,PFA,Rattus norvegicus [4],Activity equal to positive control group
COc1cc(C(C)=O)ccc1OCCCCN1CCC(C(O)(c2ccc(F)cc2)c2ccc(F)cc2)CC1,PFA,Rattus norvegicus [8],Activity equal to positive control group
CC(C)(C)C(=O)c1ccc(OCCCN2CCC(C(O)(c3ccc(F)cc3)c3ccc(F)cc3)CC2)cc1,PFA,Rattus norvegicus [1],Activity equal to positive control group
same,PFA,Rattus norvegicus [2],Activity equal to positive control group
O=C(O)Cc1ccc(OCCCN2CCC(C(O)(c3ccc(F)cc3)c3ccc(F)cc3)CC2)cc1,PFA,Rattus norvegicus [3],Activity between positive and negative control groups
same,PFA,Rattus norvegicus [1],Activity between positive and negative control groups
same,PFA,Rattus norvegicus [4],Activity between positive and negative control groups
O=C(O)CCc1ccc(OCCCN2CCC(C(O)(c3ccc(F)cc3)c3ccc(F)cc3)CC2)cc1,PFA,Rattus norvegicus [8],Activity between positive and negative control groups
same,PFA,Rattus norvegicus [5],Activity between positive and negative control groups
same,PFA,Rattus norvegicus [14],Activity between positive and negative control groups
same,PFA,Rattus norvegicus [12],Activity between positive and negative control groups
CS(=O)(=O)c1ccc(OCCCN2CCC(C(O)(c3ccc(F)cc3)c3ccc(F)cc3)CC2)cc1,PFA,Rattus norvegicus [1],Activity equal to positive control group
same,PFA,Rattus norvegicus [2],Activity equal to positive control group
CC(=O)c1ccc(OCCCN2CCC(C(O)(c3ccc(F)cc3)c3ccc(F)cc3)CC2)cc1,PFA,Rattus norvegicus [8],Activity equal to positive control group
same,PFA,Rattus norvegicus [5],Activity equal to positive control group
same,PFA,Rattus norvegicus [4],Activity equal to positive control group
Oc1ccccc1OCCCN1CCC(C(O)(c2ccc(F)cc2)c2ccc(F)cc2)CC1,PFA,Rattus norvegicus [1],Activity equal to positive control group
same,PFA,Rattus norvegicus [2],Activity equal to positive control group
Nc1ccc(OCCCN2CCC(C(O)(c3ccc(F)cc3)c3ccc(F)cc3)CC2)cc1,PFA,Rattus norvegicus [3],Activity between positive and negative control groups
same,PFA,Rattus norvegicus [5],Activity between positive and negative control groups
same,PFA,Rattus norvegicus [4],Activity between positive and negative control groups
COc1ccccc1OCCCN1CCC(C(O)(c2ccc(F)cc2)c2ccc(F)cc2)CC1,PFA,Rattus norvegicus [3],Activity between positive and negative control groups
same,PFA,Rattus norvegicus [12],Activity between positive and negative control groups
CC(=O)Nc1ccc(OCCCN2CCC(C(O)(c3ccc(F)cc3)c3ccc(F)cc3)CC2)cc1,PFA,Rattus norvegicus [8],Activity equal to positive control group
same,PFA,Rattus norvegicus [5],Activity equal to positive control group
same,PFA,Rattus norvegicus [4],Activity equal to positive control group
COC(=O)CCc1ccc(OCCCN2CCC(C(O)(c3ccc(F)cc3)c3ccc(F)cc3)CC2)cc1,PFA,Rattus norvegicus [3],Activity between positive and negative control groups
same,PFA,Rattus norvegicus [5],Activity between positive and negative control groups
same,PFA,Rattus norvegicus [14],Activity between positive and negative control groups
same,PFA,Rattus norvegicus [12],Activity between positive and negative control groups
OC(c1ccc(F)cc1)(c1ccc(F)cc1)C1CCN(CCCOc2ccccc2)CC1,PFA,Rattus norvegicus [8],Activity equal to positive control group
COC(=O)c1ccc(OCCCN2CCC(C(O)(c3ccc(F)cc3)c3ccc(F)cc3)CC2)cc1,ED50,Cavia porcellus [6],2.04 mg/kg
same,PFA,Rattus norvegicus [10],Active
same,ED50,Cavia porcellus [7],0.72 mg/kg
same,IC50,Histamine H1 receptor,63 nM
same,PFA,Rattus norvegicus [14],inactive
same,ED50,Cavia porcellus [9],0.32 mg/kg
same,PFA,Rattus norvegicus [12],Weak activity
COc1cc(C(C)=O)ccc1OCCCN1CCC(C(O)(c2ccccc2)c2ccc(F)cc2)CC1 (centres undefined),PFA,Rattus norvegicus [8],Activity equal to positive control group
NC(=O)c1ccc(OCCCN2CCC(C(O)(c3ccc(F)cc3)c3ccc(F)cc3)CC2)cc1,PFA,Rattus norvegicus [3],Activity between positive and negative control groups
same,PFA,Rattus norvegicus [5],Activity between positive and negative control groups
same,PFA,Rattus norvegicus [14],Activity between positive and negative control groups
same,PFA,Rattus norvegicus [12],Activity between positive and negative control groups
CC(=O)Cc1ccc(OCCCN2CCC(C(O)(c3ccc(F)cc3)c3ccc(F)cc3)CC2)cc1,PFA,Rattus norvegicus [2],Activity greater than positive control group
same,PFA,Rattus norvegicus [5],Activity greater than positive control group
O=C(O)c1ccc(OCCCN2CCC(C(O)(c3ccc(F)cc3)c3ccc(F)cc3)CC2)cc1,PFA,Rattus norvegicus [3],Activity between positive and negative control groups
same,PFA,Rattus norvegicus [15],Activity between positive and negative control groups
same,PFA,Rattus norvegicus [11],Activity between positive and negative control groups
COc1cc(C(C)=O)ccc1OCCCN1CCC(C(O)(c2ccccc2)c2ccccc2)CC1,ED50,Cavia porcellus [6],1.4 mg/kg
same,ED50,Cavia porcellus [7],0.57 mg/kg
same,IC50,Histamine H1 receptor,42 nM
same,PFA,Rattus norvegicus [8],Active
same,PFA,Rattus norvegicus [5],Active
same,ED50,Cavia porcellus [9],0.35 mg/kg
same,PFA,Rattus norvegicus [4],inactive
CCc1ccc(OCCCN2CCC(C(O)(c3ccc(F)cc3)c3ccc(F)cc3)CC2)cc1,PFA,Rattus norvegicus [3],Activity between positive and negative control groups
same,PFA,Rattus norvegicus [1],Activity between positive and negative control groups
same,PFA,Rattus norvegicus [4],Activity between positive and negative control groups
CCOC(=O)c1ccccc1OCCCN1CCC(C(O)(c2ccc(F)cc2)c2ccc(F)cc2)CC1,PFA,Rattus norvegicus [3],Activity between positive and negative control groups
same,PFA,Rattus norvegicus [13],Activity between positive and negative control groups
same,PFA,Rattus norvegicus [4],Activity between positive and negative control groups
CNC(=O)Nc1ccc(OCCCN2CCC(C(O)(c3ccc(F)cc3)c3ccc(F)cc3)CC2)cc1,PFA,Rattus norvegicus [1],Activity equal to positive control group
same,PFA,Rattus norvegicus [2],Activity equal to positive control group
COc1cc(C(C)=O)ccc1OCCCN1CCC(=C(c2ccccc2)c2ccccc2)CC1,PFA,Rattus norvegicus [8],Activity equal to positive control group
